Activity calls are given as the source filed them. The calls are words filed in the database; no cut-off is given here.
Key:
DLD-1 [1] = experiment: Cytotoxicity against human DLD1 cells after 96 hrs by MTT assay; assay type: functional, cell-based; conditions: DLD-1, 96 h
In short: (§1)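 Cells were grown in RPMI 1640 with 1 mM sodium pyruvate, 2 mM L-glutamine and 10% FBS. They were seeded at 1 × 10⁴ cells/mL and left overnight at 37 °C in 5% CO₂. Medium was then replaced with a broad concentration range of compound diluted from DMSO (final DMSO ≤0.1%). After 96 h exposure, growth was read by MTT.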

HT-29 [2] = experiment: Cytotoxicity against human HT-29 cells after 96 hrs by MTT assay; assay type: functional, cell-based; conditions: HT-29, 96 h; in short: as §1
MDA-MB-231 = experiment: Cytotoxicity against human MDA-MB-231 cells after 96 hrs by MTT assay; assay type: functional, cell-based; conditions: MDA-MB-231, 96 h; in short: as §1
[3] = test system: A2780 (human ovarian carcinoma); experiment: Cytotoxicity against human A2780 cells after 96 hrs by MTT assay; conditions: A2780, 96 h
HT-29 [4] = experiment: Cell cycle arrest in human HT-29 cells assessed as accumulation at G2/M phase at 40 nM after 48 hrs by FACS analysis; assay type: functional
HeLa [5] = experiment: Cytotoxicity against human HeLa cells expressing class 3 tubulin after 96 hrs by MTT assay; assay type: functional, cell-based
In short: (§2)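 Parental HeLa cells and a transfected class III β-tubulin-overexpressing variant were seeded at 1 × 10⁴ cells/mL and held overnight at 37 °C, 5% CO₂. Compounds in DMSO were diluted in complete medium over a broad range (final DMSO ≤0.1%) and exposed for 96 h. Read-out was MTT. IC50 is the mean ± standard error of at least four independent assays.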

A2780 ADR = experiment: Effect on ABCB1 level in human A2780AD cells expressing p-gp; assay type: functional, cell-based
HT-29 [6] = experiment: Cell cycle arrest in human HT-29 cells assessed as accumulation at G2/M phase at 40 nM after 24 hrs by FACS analysis; assay type: functional
HT-29 [7] = experiment: Induction of ABCB1 mRNA expression in human HT-29 cells at 1/10 IC50 to IC50 after 96 hrs by RT-PCR analysis; assay type: functional, cell-based
In short: (§3)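 HT29 and DLD-1 cells were seeded at 5 × 10⁵ cells/dish, incubated overnight, then treated for 96 h. Total RNA was isolated, and ABCB1 and ABCG2 mRNA were measured by quantitative RT-PCR. Fold induction is target/PPIA signal relative to the control ratio, from three independent PCR analyses. Statistics: paired two-tailed t test with two-way ANOVA and Bonferroni correction.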

A549 = experiment: Cytotoxicity against human A549 cells after 96 hrs by MTT assay in presence of fumitremorgin-C; assay type: functional, cell-based
In short: (§4)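 Cells were seeded at 1 × 10⁴ cells/mL in 96-well format and incubated overnight at 37 °C in 5% CO₂. Medium was replaced with serial compound dilutions from DMSO stocks in complete medium (final DMSO ≤0.1%). Chemosensitivity was read by MTT after 96 h.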

[8] = Cytotoxicity against human A2780AD cells expressing p-gp after 96 hrs by MTT assay; assay type: functional, cell-based; conditions: A2780 ADR; in short: as §4
HT-29 [9] = experiment: Induction of ABCG2 mRNA expression in human HT-29 cells at 1/10 IC50 to IC50 after 96 hrs by RT-PCR analysis; assay type: functional, cell-based; in short: as §3
HT-29 [10] = experiment: Induction of microtubule disruption in human HT-29 cells assessed as change […] cell morphology and cytoskeletal organization after 24 hrs by immunostaining; assay type: cell-based
In short: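 HT29 cells on glass coverslips were allowed to adhere for 24 h, then exposed to 5, 50 and 500 nM for 24 h. Cells were fixed in methanol at −20 °C for 30 min and stained with mouse anti-α-tubulin (1:500, 30 min, rt), then TRITC anti-mouse IgG (1:50, 30 min). Images were taken by confocal microscopy and compared with untreated cells.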

DLD-1 [11] = experiment: Induction of ABCB1 mRNA expression in human DLD1 cells at 1/10 IC50 to IC50 after 96 hrs by RT-PCR analysis; assay type: functional, cell-based; in short: as §3
Liver = experiment: Metabolic stability of the compound in mouse liver homogenates at 100 uM after 2 hrs; assay type: ADME, tissue-based; conditions: tissue homogenate
DLD-1 [12] = experiment: Induction of ABCG2 mRNA expression in human DLD1 cells at 1/10 IC50 to IC50 after 96 hrs by RT-PCR analysis; assay type: functional, cell-based; in short: as §3
HeLa [13] = experiment: Cytotoxicity against human HeLa cells after 96 hrs by MTT assay; assay type: functional, cell-based; in short: as §2

SMILES: COc1cc2c(c(OC)c1OC)-c1ccc(OC)c(=O)cc1[C@@H](NCc1ccc(I)cc1)CC2
- IC50 (DLD-1 [1]): 35.9 nM

SMILES: COc1cc2c(c(OC)c1OC)-c1ccc(OC)c(=O)cc1[C@@H](NCc1cccc(F)c1F)CC2
- IC50 (DLD-1 [1]): 4.67 nM
- IC50 (HT-29 [2]): 7.43 nM
- IC50 (MDA-MB-231): 86 nM

SMILES: COc1cc2c(c(OC)c1OC)-c1ccc(OC)c(=O)cc1[C@@H](NCc1ccc(F)cc1)CC2
- IC50 (DLD-1 [1]): 11.4 nM

SMILES: COc1cc2c(c(OC)c1OC)-c1ccc(OC)c(=O)cc1[C@@H](NCc1ccc(F)c(F)c1)CC2
- IC50 [3]: 18.8 nM
- Activity (HT-29 [4]): 91.2%
- IC50 (HeLa [5]): 14.1 nM
- Activity (A2780 ADR): inactive
- Activity (HT-29 [6]): 92.5%
- Activity (HT-29 [7]): Active
- Activity (A549): Active
- IC50 [8]: 17.2 nM
- IC50 (DLD-1 [1]): 1.61 nM
- IC50 (HT-29 [2]): 4.3 nM
- Activity (HT-29 [9]): Active
- Activity (HT-29 [10]): Dose-dependent effect
- Activity (DLD-1 [11]): inactive
- Stability (Liver): Stable
- IC50 (MDA-MB-231): 16 nM
- Activity (DLD-1 [12]): inactive
- IC50 (HeLa [13]): 25.3 nM

SMILES: COc1cc2c(c(OC)c1OC)-c1ccc(OC)c(=O)cc1[C@@H](NCc1ccc(Br)cc1)CC2
- IC50 (DLD-1 [1]): 31.2 nM

SMILES: COc1cc2c(c(OC)c1OC)-c1ccc(OC)c(=O)cc1[C@@H](NCc1cc(F)cc(F)c1)CC2
- IC50 (DLD-1 [1]): 35.2 nM
- IC50 (HT-29 [2]): 52 nM
- IC50 (MDA-MB-231): 523 nM

SMILES: COc1cc2c(c(OC)c1OC)-c1ccc(OC)c(=O)cc1[C@@H](NCc1cc(F)c(F)c(F)c1)CC2
- IC50 (DLD-1 [1]): 36.2 nM
- IC50 (HT-29 [2]): 64.5 nM
- IC50 (MDA-MB-231): 92.2 nM

SMILES: COc1ccc(CN[C@H]2CCc3cc(OC)c(OC)c(OC)c3-c3ccc(OC)c(=O)cc32)cc1
- IC50 (DLD-1 [1]): 15.7 nM
- IC50 (HT-29 [2]): 51 nM
- IC50 (MDA-MB-231): 93 nM

SMILES: COc1cc2c(c(OC)c1OC)-c1ccc(OC)c(=O)cc1[C@@H](NCc1ccc(Cl)cc1)CC2
- IC50 (DLD-1 [1]): 32.6 nM

SMILES: COc1cc2c(c(OC)c1OC)-c1ccc(OC)c(=O)cc1[C@@H](NCc1cccc(F)c1)CC2
- IC50 (DLD-1 [1]): 51.6 nM
- IC50 (HT-29 [2]): 63.4 nM
- IC50 (MDA-MB-231): 89.1 nM

SMILES: CC(=O)O[C@H]1C(=O)[C@@]2(C)[C@H]([C@H](OC(=O)c3ccccc3)[C@]3(O)C[C@H](OC(=O)[C@H](O)[C@@H](NC(=O)c4ccccc4)c4ccccc4)C(C)=C1C3(C)C)[C@]1(OC(C)=O)CO[C@@H]1C[C@@H]2O [PACLITAXEL]
- IC50 [3]: 1.1 nM
- IC50 [8]: > 1000 nM

SMILES: COc1cc2c(c(OC)c1OC)-c1ccc(OC)c(=O)cc1[C@@H](NC(C)=O)CC2 [COLCHICINE]
- IC50 [3]: 6.7 nM
- Activity (HT-29 [4]): Active
- IC50 (HeLa [5]): 9.7 nM
- Activity (HT-29 [6]): Active
- Activity (HT-29 [7]): Active
- IC50 [8]: 16.8 nM
- IC50 (DLD-1 [1]): 15.6 nM
- IC50 (HT-29 [2]): 69.2 nM
- Activity (HT-29 [9]): Active
- Activity (DLD-1 [11]): inactive
- IC50 (MDA-MB-231): 37 nM
- Activity (DLD-1 [12]): inactive
- IC50 (HeLa [13]): 8.2 nM
